Reference: PubChem BioAssay AID588705 (Broad Institute, 2011)
Calls of active or inactive are those of the source. No rule for the calls is given here.

test system: not listed separately; assay: viability of MDA231 breast tumor cells – cell-based, CellTiter-Glo luminescence, dry powder, dose response (AID 588705); conditions: MDA-MB-231 viability, CellTiter-Glo luminescence, 72 h
How it was run: (§1)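 Assay system: MDA231 (MDA-MB-231) human breast cancer cell line; Input: 1000 cells/well; Medium: serum-free DMEM/MEGM screening medium with hydrocortisone, insulin, EGF, BPE; Schedule: compound added 24 h post-seeding, then 72 h exposure; Measured by: CellTiter-Glo luminescence for cell viability; Control set: DMSO-only negative control wells.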

Row | SMILES | outcome
1 | O=C(N/N=C/c1ccc[nH]1)c1cc2ccccc2o1 | inactive

test system: MDA-MB-231 viability, CellTiter-Glo luminescence, 72 h; assay: as above; conditions: not given
How it was run: as §1

Row | SMILES | AC50 [µM]
2 | O=C(COc1cc(Cl)ccc1Cl)N/N=C/c1ccc[nH]1 | 7.24
3 | Cc1cc(Cl)ccc1OCC(=O)N/N=C/c1ccc[nH]1 | 16.7
4 | CC(C)(C)c1ccc2c(c1)OC(C(=O)N/N=C/c1ccc[nH]1)CO2 (configuration not stated) | 14.7
5 | O=C(COc1c(Cl)cc(Cl)cc1Cl)N/N=C/c1ccc[nH]1 | 2.81
6 | O=C(COc1ccc(Cl)cc1Cl)N/N=C/c1cnc[nH]1 | 31.6
7 | O=C(COc1ccc(Cl)cc1Cl)N/N=C/c1ccc[nH]1 | 47.6
